Test results taken from article PMC7935732 (Targeted Oncology, 2021).
Entries after “also recorded” stand apart in the source; their conditions may differ.

Key:
breast cancer = settings: larger population, including MONARCH plus; cited from earlier work
[1] = tested on: advanced and/or metastatic cancers; test: Antitumor activity; type: in vivo, human
[2] = tested on: Chinese patients with advanced and/or metastatic cancers; test: Safety and tolerability; type: in vivo, human
Outline: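 Safety set: all patients with ≥ 1 dose. Patient-reported AEs were collected during treatment; chemistry, hematology and urinalysis were done at protocol time points. Laboratory and non-laboratory AEs were graded by CTCAE v4.0 and summarized by cohort.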

[3] = Breast cancer treated population, 150 mg (n1 = 10)
[4] = Breast cancer treated population, 200 mg (n1 = 11)
[5] = Breast cancer treated population, Total (n1 = 21)
[6] = Overall population, 150 mg (n = 12)
[7] = Overall population, 200 mg (n = 13)
[8] = Overall population, Total (n = 25)

CCN1CCN(Cc2ccc(Nc3ncc(F)c(-c4cc(F)c5nc(C)n(C(C)C)c5c4)n3)nc2)CC1 [abemaciclib]
Incidence of embolism (breast cancer): less than 5% | Confirmed responder ([1]; 150 mg cohort): 1 | Patients achieving PR ([1]; 1 patient in each dose cohort): 2 patients | Best overall response: Complete response (CR) [1, 3]: 0 n (%) | Best overall response: Partial response (PR) [1, 3]: 1 (10.0) n (%) | Best overall response: Progressive disease (PD) [1, 3]: 2 (20.0) n (%) | Disease control rate (CR+PR+SD) [1, 3]: 7 (70.0) n (%) | Overall response rate (CR+PR) [1, 3]: 1 (10.0) n (%) | Best overall response: Complete response (CR) [1, 4]: 0 n (%) | Best overall response: Partial response (PR) [1, 4]: 1 (9.1) n (%) | Best overall response: Progressive disease (PD) [1, 4]: 1 (9.1) n (%) | Disease control rate (CR+PR+SD) [1, 4]: 9 (81.8) n (%) | Overall response rate (CR+PR) [1, 4]: 1 (9.1) n (%) | Best overall response: Complete response (CR) [1, 5]: 0 n (%) | Best overall response: Partial response (PR) [1, 5]: 2 (9.5) n (%) | Best overall response: Progressive disease (PD) [1, 5]: 3 (14.3) n (%) | Disease control rate (CR+PR+SD) [1, 5]: 16 (76.2) n (%) | Overall response rate (CR+PR) [1, 5]: 2 (9.5) n (%) | Best overall response: Complete response (CR) [1, 6]: 0 n (%) | Best overall response: Partial response (PR) [1, 6]: 1 (8.3) n (%) | Best overall response: Progressive disease (PD) [1, 6]: 2 (16.7) n (%) | Disease control rate (CR+PR+SD) [1, 6]: 8 (66.7) n (%) | Overall response rate (CR+PR) [1, 6]: 1 (8.3) n (%) | Best overall response: Complete response (CR) [1, 7]: 0 n (%) | Best overall response: Partial response (PR) [1, 7]: 1 (7.7) n (%) | Best overall response: Progressive disease (PD) [1, 7]: 2 (15.4) n (%) | Disease control rate (CR+PR+SD) [1, 7]: 9 (69.2) n (%) | Overall response rate (CR+PR) [1, 7]: 1 (7.7) n (%) | Best overall response: Complete response (CR) [1, 8]: 0 n (%) | Best overall response: Partial response (PR) [1, 8]: 2 (8.0) n (%) | Best overall response: Progressive disease (PD) [1, 8]: 4 (16.0) n (%) | Disease control rate (CR+PR+SD) [1, 8]: 17 (68.0) n (%) | Overall response rate (CR+PR) [1, 8]: 2 (8.0) n (%) | Complete response (CR) ([1]; all treated patients (n = 25)): No complete response was observed; also recorded: no CR was observed | Disease control rate (DCR) ([1]; all treated patients (n = 25)): 68% | Patients achieving partial response (PR) ([1]; all treated patients (n = 25)): 8% | Grade 5 TEAE of respiratory failure ([2]; 150 mg cohort): ^aOne patient reported Grade 5 TEAE of respiratory failure in 150 mg cohort | Patients who discontinued study treatment due to leukopenia ([2]; 150 mg cohort): 1 patient | Patients with dose reduction from 150 to 100 mg during Cycle 1 ([2]; 150 mg cohort): 5 patients | Alanine aminotransferase increased, TEAE any grade ([2]; 150 mg every 12 h (n = 12)): 5 (41.7) n (%) | Anemia, TEAE any grade ([2]; 150 mg every 12 h (n = 12)): 7 (58.3) n (%) | Bilirubin increased, TEAE any grade ([2]; 150 mg every 12 h (n = 12)): 4 (33.3) n (%) | Blood creatinine increased, TEAE any grade ([2]; 150 mg every 12 h (n = 12)): 6 (50.0) n (%) | Cough, TEAE any grade ([2]; 150 mg every 12 h (n = 12)): 4 (33.3) n (%) | Decreased appetite, TEAE any grade ([2]; 150 mg every 12 h (n = 12)): 9 (75.0) n (%) | Diarrhea, TEAE any grade ([2]; 150 mg every 12 h (n = 12)): 9 (75.0) n (%) | Leukopenia (white blood cell count decreased), TEAE any grade ([2]; 150 mg every 12 h (n = 12)): 9 (75.0) n (%) | Localized edema, TEAE any grade ([2]; 150 mg every 12 h (n = 12)): 3 (25.0) n (%) | Malaise, TEAE any grade ([2]; 150 mg every 12 h (n = 12)): 7 (58.3) n (%) | Nausea, TEAE any grade ([2]; 150 mg every 12 h (n = 12)): 3 (25.0) n (%) | Neutropenia (neutrophil count decreased), TEAE any grade ([2]; 150 mg every 12 h (n = 12)): 10 (83.3) n (%) | Patients with ≥ 1 TEAE (any grade) ([2]; 150 mg every 12 h (n = 12)): 12 (100.0) n (%) | Thrombocytopenia (platelet count decreased), TEAE any grade ([2]; 150 mg every 12 h (n = 12)): 6 (50.0) n (%) | Vomiting, TEAE any grade ([2]; 150 mg every 12 h (n = 12)): 4 (33.3) n (%) | Patients reporting SAE of pulmonary embolism ([2]; 200 mg cohort): 3 patients | Patients reporting SAE of urinary tract infection ([2]; 200 mg cohort): 1 patient | Patients with dose reduction from 200 to 150 mg during Cycle 1 ([2]; 200 mg cohort): 2 patients | Alanine aminotransferase increased, TEAE any grade ([2]; 200 mg every 12 h (n = 13)): 2 (15.4) n (%) | Anemia, TEAE any grade ([2]; 200 mg every 12 h (n = 13)): 5 (38.5) n (%) | Bilirubin increased, TEAE any grade ([2]; 200 mg every 12 h (n = 13)): 1 (7.7) n (%) | Blood creatinine increased, TEAE any grade ([2]; 200 mg every 12 h (n = 13)): 8 (61.5) n (%) | Cough, TEAE any grade ([2]; 200 mg every 12 h (n = 13)): 4 (30.8) n (%) | Decreased appetite, TEAE any grade ([2]; 200 mg every 12 h (n = 13)): 6 (46.2) n (%) | Diarrhea, TEAE any grade ([2]; 200 mg every 12 h (n = 13)): 11 (84.6) n (%) | Leukopenia (white blood cell count decreased), TEAE any grade ([2]; 200 mg every 12 h (n = 13)): 7 (53.8) n (%) | Localized edema, TEAE any grade ([2]; 200 mg every 12 h (n = 13)): 2 (15.4) n (%) | Malaise, TEAE any grade ([2]; 200 mg every 12 h (n = 13)): 6 (46.2) n (%) | Nausea, TEAE any grade ([2]; 200 mg every 12 h (n = 13)): 6 (46.2) n (%) | Neutropenia (neutrophil count decreased), TEAE any grade ([2]; 200 mg every 12 h (n = 13)): 9 (69.2) n (%) | Patients with ≥ 1 TEAE (any grade) ([2]; 200 mg every 12 h (n = 13)): 13 (100.0) n (%) | Thrombocytopenia (platelet count decreased), TEAE any grade ([2]; 200 mg every 12 h (n = 13)): 5 (38.5) n (%) | Vomiting, TEAE any grade ([2]; 200 mg every 12 h (n = 13)): 4 (30.8) n (%) | Anemia TEAE ([2]; Grade 3, 150 mg (n = 12)): 2 (16.7) n (%) | Blood bilirubin increased TEAE ([2]; Grade 3, 150 mg (n = 12)): 1 (8.3) n (%) | Diarrhea TEAE ([2]; Grade 3, 150 mg (n = 12)): 1 (8.3) n (%) | Embolism TEAE ([2]; Grade 3, 150 mg (n = 12)): 1 (8.3) n (%) | Hyponatraemia TEAE ([2]; Grade 3, 150 mg (n = 12)): 2 (16.7) n (%) | Leukopenia (white blood cell count decreased) TEAE ([2]; Grade 3, 150 mg (n = 12)): 0 n (%) | Lung infection TEAE ([2]; Grade 3, 150 mg (n = 12)): 1 (8.3) n (%) | Malaise TEAE ([2]; Grade 3, 150 mg (n = 12)): 1 (8.3) n (%) | Muscular weakness TEAE ([2]; Grade 3, 150 mg (n = 12)): 1 (8.3) n (%) | Neutropenia (neutrophil count decreased) TEAE ([2]; Grade 3, 150 mg (n = 12)): 5 (41.7) n (%) | Patients with ≥ 1 TEAE of Grade ≥ 3 ([2]; Grade 3, 150 mg (n = 12)): 8 (66.7) n (%) | Thrombocytopenia (platelet count decreased) TEAE ([2]; Grade 3, 150 mg (n = 12)): 3 (25.0) n (%) | Vomiting TEAE ([2]; Grade 3, 150 mg (n = 12)): 0 n (%) | Anemia TEAE ([2]; Grade 3, 200 mg (n = 13)): 0 n (%) | Blood bilirubin increased TEAE ([2]; Grade 3, 200 mg (n = 13)): 0 n (%) | Diarrhea TEAE ([2]; Grade 3, 200 mg (n = 13)): 3 (23.1) n (%)
